ASAP1 GAP inh: inhibitors of human ASAP1 ArfGAP activity; Q9ULH1; ASAP1-stimulated ARF1 GTP hydrolysis, GDP FP detection; inhibition, % at 16.5 µM; 0.19% of 360,000 active; in the data active = inhibition above about 25%;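 note: 0% = vehicle with enzyme and substrate and 100% = no enzyme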
Target sequence (Q9ULH1 325-724 limits assumed): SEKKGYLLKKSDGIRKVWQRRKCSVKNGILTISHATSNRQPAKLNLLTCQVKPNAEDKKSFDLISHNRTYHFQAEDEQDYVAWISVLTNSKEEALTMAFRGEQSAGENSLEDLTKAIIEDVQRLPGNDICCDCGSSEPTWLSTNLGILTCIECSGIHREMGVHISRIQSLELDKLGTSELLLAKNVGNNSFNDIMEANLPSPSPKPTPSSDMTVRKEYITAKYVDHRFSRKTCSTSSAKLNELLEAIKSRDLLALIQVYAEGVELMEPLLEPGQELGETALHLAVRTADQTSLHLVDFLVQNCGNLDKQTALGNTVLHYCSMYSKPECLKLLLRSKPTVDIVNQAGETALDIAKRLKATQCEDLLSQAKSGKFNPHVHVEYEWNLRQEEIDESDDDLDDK
V-ATPase pHluor: yeast V-ATPase proton transport regulation by pHLuorin. S. cerevisiae, pHLuorin cytosolic pH fluorescence. response, % at 10 µM. 0.37% of 350,000 active. AID 504577; in the data active = response mostly above about 7.3%, no sharp cut-off; inactive = mostly below about 5.4%; note: actives read high
NRP1-CendR mod: modulators of CendR peptide binding to human neuropilin-1 | FAM-RPARPAR peptide binding to NRP-1, fluorescence polarization | 0.85% of 360,000 active | inhibition, % at 25 µM | O14786;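 active = inhibition or corrected inhibition above about 18%, plus a signal ratio from 0.5 to 1.5, limit read from the data, passing the limit was not always enough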
Granule exo inh: blocks lytic granule exocytosis; TALL-104 LAMP-1 surface exposure, flow cytometry; cells stimulated with thapsigargin and PMA; inhibition, % at 10 µM; 0.66% of 360,000 active; AID 651702;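 active = inhibition above about 55%, limit read from the data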
ARFGAP1 inh: inhibitors of rat ARFGAP1. inhibition, % at 16.5 µM. Arfgap1-stimulated ARF1 GTP hydrolysis, GDP FP detection. 0.26% of 360,000 active. Q62848. AID 651572;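 active = inhibition above a per-plate limit, mean inhibition of low control wells plus 3 SD, cut at about 25% in these data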;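 note: 0% = DMSO wells with enzyme and 100% = wells lacking Arfgap1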
Target sequence (Q62848 1-136 limits assumed): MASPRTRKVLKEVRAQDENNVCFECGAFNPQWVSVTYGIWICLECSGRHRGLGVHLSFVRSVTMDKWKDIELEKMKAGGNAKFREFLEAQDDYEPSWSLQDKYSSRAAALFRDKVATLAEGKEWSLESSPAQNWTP
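Replicates: Single well per compound | Assay system: Truncated rat Arfgap1 GAP domain | Control set: No-Arfgap1 wells (100%) versus DMSO full-reaction wells (0%) | Times: Enzyme reaction 120 min at 25 °C after 20 min preincubation | Reagent: Human ARF1(Δ1-17)-GTP substrate | Measured by: Tracer-displacement fluorescence polarization with EDTA stop, 620/688 nm | Measure: Percent inhibition of Arfgap1-stimulated GTP hydrolysis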
The depositor's hits bear a star; . = no result given. In the library only some 2.2% were active in any assay of this set; here they are far more common.

SMILES | ASAP1 GAP inh | V-ATPase pHluor | NRP1-CendR mod | Granule exo inh | ARFGAP1 inh
CCCN=C1N/C(=C\c2ccco2)C(=O)N1c1ccccc1 | 6 | 2 | 43* | 4 | 2
CCOC(=O)C1CCN(C(=O)C2CCN(C(=O)c3ccc([N+](=O)[O-])cc3)CC2)CC1 | . | 1 | 24* | 0 | .
Cc1ccccc1N/N=C/c1c(C)nc2ccccn12 | 11 | 3 | 5 | 9 | 4
COc1ccc(/C(C)=N/NC(=O)CNC(=O)/C=C\c2ccccc2)c(OC)c1 | 4 | -4 | 15 | 2 | -5
CC1=C/C(=N\OS(=O)(=O)c2ccccc2)C(C)=CC1=O | . | 15 | 2 | 99* | .
Cc1ccccc1C(=O)N[C@H](C(=O)N1CCC[C@H]1C(=O)NCCc1ccccc1Cl)c1ccccc1 | -7 | . | . | . | -5
NC(=S)N=Nc1c(O)n(CCCl)c2ccccc12 | 3 | -1 | 11 | 0 | 3
COc1ccc(OC)c(CNC(=O)C2CCC(=O)N2C(C)C)c1 (configuration not stated) | -11 | 0 | 6 | 11 | 1
COc1ccc(C2(C(=O)Nc3ccccc3)CCOCC2)cc1 | -3 | 0 | 7 | 9 | 2
Cc1ccc(S(=O)(=O)N2CCC(=O)N(CCOC(=O)Nc3ccccc3C)CC2)cc1 | -4 | 0 | 19* | -6 | -5
c1ccc(SCCc2ccncc2)cc1 | -11 | -1 | 2 | 2 | 4
Cc1cc(C)n(-c2ccc(NC(=O)C3CCCCN3Cc3cccc4c3OCO4)cc2)n1 (configuration not stated) | 3 | -1 | 10 | 1 | 15
CCCCCCCCCCOC(=O)Cn1c(COc2ccccc2C)[n+](C)c2ccccc21 | . | 6 | 11 | 80* | .
CC1CCN(S(=O)(=O)c2ccc(C(=O)N3CCOCC3)cc2)CC1 | -16 | -1 | 12 | 2 | 11
COc1cc(C(=O)OC(C)CN2CCN(C)CC2)cc(OC)c1OC (configuration not stated) | 1 | -1 | 6 | -1 | 0
CC(C)C(=O)Nc1c2c(nn1-c1ccc(F)cc1)CS(=O)(=O)C2 | 1 | -1 | -10 | 6 | -3
COCc1[nH]nc2c1C(c1cccc(C(F)(F)F)c1)NC2=O (configuration not stated) | -12 | . | . | . | -4
Cc1cc(C)c(NC(=O)CN(C)C(=O)C2CC(=O)N(c3cccc4ccccc34)C2)c(C)c1 (configuration not stated) | 3 | -1 | 4 | -2 | 5
Cc1cccc(S(=O)(=O)N2CCC[C@H]2C(=O)N2CCC[C@@H]2C(=O)NCc2ccccc2)c1 | -7 | . | . | . | -2
C/C(=N/NC(=O)c1cc(-c2ccc(Br)s2)[nH]n1)c1ccco1 | -1 | 5 | 36* | 1 | 10
Cc1ccc(NC(=O)c2ccc3c(c2)S(=O)(=O)c2ccccc2C3=O)cc1S(=O)(=O)N1CCOCC1 | -6 | -2 | 29* | -5 | 6
Cc1ccc(NC(=S)N2CCN(Cc3ccccc3)CC2)cc1 | -4 | -2 | 26* | -2 | 1
COc1ccc(CN2[C@@H](CC(C)=O)c3ccc(/C=C/C(C)=O)cc3S2(=O)=O)cc1 | 5 | 0 | -6 | 4 | 0
Cc1ccc(C(=O)N2CCN(c3ccc(C(F)(F)F)cn3)CC2)c(C)c1 | -3 | -1 | 38* | 0 | 3
COc1ccc(CCNC(=O)Nc2nc(C(N)C3CCCCC3)cs2)cc1OC (configuration not stated) | -1 | . | 17* | 14 | 4
SMILES | ASAP1 GAP inh | V-ATPase pHluor | NRP1-CendR mod | Granule exo inh | ARFGAP1 inh
CN(C(=O)COC(=O)c1nc(-c2ccccc2)n(-c2ccccc2)n1)C1CCS(=O)(=O)C1 (configuration not stated) | 4 | 3 | 40* | 0 | 4
COc1ccc(C)cc1S(=O)(=O)NC1CC1 | 14 | -1 | -2 | 2 | -6
CCN1/C(=C/c2ccc3cccc(C)c3[n+]2CC)Sc2ccccc21 | 14 | 1 | -220 | 76* | 2
O=C1CCN(CCc2ccccc2)CCN1[C@H](CSc1ccc(Br)cc1)c1ccccc1 | 8 | 4 | 23 | -1 | -4
C[C@H]1CN([C@@H](C)CO)C(=O)CCCn2nncc2CO[C@@H]1CN(C)Cc1ccccc1 | 2 | 0 | -8 | 6 | 2
NCCC(=O)NCCc1cnc[nH]1 | 1 | 23* | -1 | -3 | 14
O=C1NC(=O)/C(=C/c2ccco2)N1 | 17 | -4 | 25* | -5 | -5
Cc1cc2c(nc1C)CCCN2S(=O)(=O)c1ccccc1 | 4 | . | . | . | -11
CCN(CC)C(=O)CSc1nnc(-c2c[nH]c3ccccc23)o1 | 10 | 1 | 31* | -11 | -4
COc1ccc(NC(=O)C2(C)Cc3c(-c4cccc(C(F)(F)F)c4)ccnc3O2)cn1 (configuration not stated) | -11 | . | -8 | 5 | 8
Cc1ccccc1OCc1n(CC(=O)OC2CC(C)CCC2C(C)C)c2ccccc2[n+]1C (configuration not stated) | -1 | 1 | 4 | 90* | -11
CCOc1ccc(CCNS(=O)(=O)c2cn(C)cn2)cc1OCC | -10 | -5 | 7 | -10 | 1
C/C(=N\NC(=O)c1cc([N+](=O)[O-])cc([N+](=O)[O-])c1)c1ccco1 | -11 | 6 | 25* | 8 | 4
COc1ccc(CN(C)CC2CCCN(CCc3ccc(Cl)cc3)C2)cc1OC (configuration not stated) | 10 | 3 | -10 | 14 | 4
Cn1cnc([N+](=O)[O-])c1Sc1nnc(-c2ccccc2)c(-c2ccccc2)n1 | 0 | . | . | . | -3
COCC1CCN(C(=O)C2CCC(=O)N(Cc3cccc(F)c3)C2)CC1 (configuration not stated) | 13 | -2 | 26* | -5 | -5
Cc1ccc2nc(Cl)cc(=O)n2c1 | 14 | -1 | 3 | -5 | -8
COc1ccc(NC(=O)Nc2ncccc2C)cc1 | 2 | 0 | -10 | 7 | 3
CCOC(=O)c1c(SCCN2CCCC2)n(-c2ccccc2)c(=S)n(-c2ccccc2)c1=O | -2 | 6 | -11 | 73* | 4
Cc1ccc(-c2noc(CSc3ccccc3)n2)cc1 | 1 | -1 | -2 | -1 | 8
Cc1ccc(NC(=O)c2ccc3c(c2)OCCO3)cc1S(=O)(=O)Nc1cccc(Cl)c1 | 2 | -3 | 37* | -3 | 0
CC(=O)NC(=O)c1cnn(-c2ccccc2)c1N | -6 | 2 | 36* | 1 | 14
Cc1ccccc1N(C(=O)c1snc(C(N)=O)c1N)C(C(=O)NCc1ccccc1)c1ccc(O)cc1 (configuration not stated) | 7 | 7 | -7 | 64* | 8
COc1ccc(-c2cc(C)nc3c(-c4ccccc4)cnn23)cc1 | -10 | 100* | -67 | 2 | -7
Cc1ccccc1NC(=O)CSc1nnc(Cc2ccccc2)c(=O)n1N | -6 | 7 | 7 | 3 | 8
COc1ccc(OC)c(NC(=O)Nc2nc(C(C)N)cs2)c1 (configuration not stated) | -5 | . | 3 | -6 | 8
